Measurements as given in ChEMBL document CHEMBL1806449, “A class of Trp-Trp-AA-OBzl: Synthesis, in vitro anti-proliferation/in vivo anti-tumor evaluation, intercalation-mechanism investigation and 3D QSAR analysis” (Eur J Med Chem, 2011).
Peptide text beside a SMILES is read from it. * marks the point of attachment. OBn = c1ccc(CO*)cc1

Legend:
[1] = test system: HepG2; test: Antiproliferative activity against human HepG2 cells after 48 hrs by MTT assay; type: functional, cell-based; conditions: HepG2, 48 h
[2] = test system: Mus musculus; test: Acute toxicity in ICR mouse assessed as twitch at 500 mg/kg, ip administered qd for 7 days; type: organism-based; parameters: dose 500 mg/kg, route intraperitoneal; conditions: in vivo, 168 h
[3] = test system: Mus musculus; test: Toxicity in ICR mouse xenografted with mouse S180 cells assessed as effect on brain weight at 8.9 umol/kg; type: organism-based, CCRF S-180; conditions: in vivo
Method in brief: (§1)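 S180-bearing male ICR mice (10–12 weeks; 1×10^7 cells s.c. right oxter; 12 per group), daily i.p. 8.9 µmol/kg for seven days starting 24 h after implantation; NS, cytarabine and doxorubicin controls; liver, brain, kidney weights, spleen index and body-weight gain recorded.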

[4] = test system: K562; test: Antiproliferative activity against human K562 cells after 48 hrs by MTT assay; type: functional, cell-based; conditions: K562, 48 h
[5] = test system: CCRF S-180; test: Antitumor activity against mouse S180 cells xenografted in ICR mouse assessed as tumor growth inhibition at 8.9 umol/kg, ip administered 1 day after tumor inoculation qd for 7 days; type: functional; conditions: CCRF S-180, ip, read-out: GI
Method in brief: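 Male ICR mice 10–12 weeks; S180 from ascites serially transplanted weekly; 1×10^7 viable cells in 0.2 ml NS implanted s.c. at right oxter; 24 h later randomized (10 per group); daily i.p. 8.9, 0.89 or 0.089 µmol/kg/day in 0.2 ml NS, 7 days; NS and cytarabine controls; sacrificed 24 h after last dose; inhibition % = [1−(Tw/Cw)]×100.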

[6] = test system: Mus musculus; test: Toxicity in ICR mouse xenografted with mouse S180 cells assessed as effect on liver weight at 8.9 umol/kg; type: organism-based, CCRF S-180; conditions: in vivo; method in brief: as §1
[7] = test system: CCRF S-180; test: Antiproliferative activity against mouse S180 cells after 48 hrs by MTT assay; type: functional, cell-based; conditions: CCRF S-180, 48 h
[8] = test system: Mus musculus; test: Acute toxicity in ICR mouse assessed as tremors at 500 mg/kg, ip administered qd for 7 days; type: organism-based; parameters: dose 500 mg/kg, route intraperitoneal; conditions: in vivo, 168 h
[9] = test system: Mus musculus; test: Acute toxicity in ICR mouse assessed as mortality at 500 mg/kg, ip administered qd for 7 days; type: organism-based; parameters: dose 500 mg/kg, route intraperitoneal; conditions: in vivo, 168 h
[10] = test system: Mus musculus; test: Toxicity in ICR mouse xenografted with mouse S180 cells assessed as increase in body weight at 8.9 umol/kg; type: organism-based, CCRF S-180; conditions: in vivo; method in brief: as §1
[11] = test system: H22; test: Antiproliferative activity against mouse H22 cells after 48 hrs by MTT assay; type: functional, cell-based; conditions: H22, 48 h
[12] = Acute toxicity in ip dosed ICR mouse assessed as lethal dose; type: organism-based; conditions: in vivo
Method in brief: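 Male ICR mice, 24 weeks old, got a single i.p. injection of 500 mg/kg in 0.2 ml NS (normal saline). They were watched for 7 days for neurotoxic behaviour (tremor, twitch, jumping, tetanus, supination) and for death.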

[13] = test system: Mus musculus; test: Acute toxicity in ICR mouse assessed as apparent changes in any organ at 500 mg/kg, ip administered qd for 7 days; type: organism-based; parameters: dose 500 mg/kg, route intraperitoneal; conditions: in vivo, 168 h
[14] = test system: B16; test: Antiproliferative activity against mouse B16 cells after 48 hrs by MTT assay; type: functional, cell-based; conditions: B16, 48 h
[15] = test system: Mus musculus; test: Acute toxicity in ICR mouse assessed as tetanus at 500 mg/kg, ip administered qd for 7 days; type: organism-based; parameters: dose 500 mg/kg, route intraperitoneal; conditions: in vivo, 168 h
[16] = test system: Mus musculus; test: Toxicity in ICR mouse xenografted with mouse S180 cells assessed as increase in spleen index at 8.9 umol/kg; type: organism-based, CCRF S-180; conditions: in vivo; method in brief: as §1
[17] = test system: Mus musculus; test: Acute toxicity in ICR mouse assessed as supination at 500 mg/kg, ip administered qd for 7 days; type: organism-based; parameters: dose 500 mg/kg, route intraperitoneal; conditions: in vivo, 168 h
[18] = test system: Mus musculus; test: Toxicity in ICR mouse xenografted with mouse S180 cells assessed as effect on kidney weight at 8.9 umol/kg; type: organism-based, CCRF S-180; conditions: in vivo; method in brief: as §1
[19] = test system: Mus musculus; test: Acute toxicity in ICR mouse assessed as jumping at 500 mg/kg, ip administered qd for 7 days; type: organism-based; parameters: dose 500 mg/kg, route intraperitoneal; conditions: in vivo, 168 h

Row | Structure (SMILES) | IC50 [1] [µM] | Activity [2] | Activity [3] [g] | IC50 [4] [µM] | inhibition in vivo at 8.9 µmol/kg [5] [%] | Activity [6] [g] | IC50 [7] [µM] | Activity [8] | Activity [9] | Activity [10] [g] | IC50 [11] [µM] | LD50 [12] [mg/kg] | Activity [13] | IC50 [14] [µM] | Activity [15] | Activity [16] | Activity [17] | Activity [18] [g] | Activity [19]
1 | C[C@H](NC(=O)[C@H](Cc1c[nH]c2ccccc12)NC(=O)[C@@H](N)Cc1c[nH]c2ccccc12)C(=O)OCc1ccccc1 (H-Trp-Trp-Ala-OBn) | 20.1 | Non-toxic | 0.27 | 18.4 | 50 | 1.77 | 18.5 | Non-toxic | Non-toxic | 9.5 | 20.8 | > 500 | Non-toxic | 23 | Non-toxic | 7.59 | Non-toxic | 0.16 | Non-toxic
2 | NC(=O)C[C@H](NC(=O)[C@H](Cc1c[nH]c2ccccc12)NC(=O)[C@@H](N)Cc1c[nH]c2ccccc12)C(=O)OCc1ccccc1 (H-Trp-Trp-Asn-OBn) | 17.9 | Non-toxic | 0.27 | 16.3 | 50.6 | 1.82 | 15.5 | Non-toxic | Non-toxic | 9.96 | 18.7 | > 500 | Non-toxic | 21.3 | Non-toxic | 7.81 | Non-toxic | 0.16 | Non-toxic
3 | NC(=O)CC[C@H](NC(=O)[C@H](Cc1c[nH]c2ccccc12)NC(=O)[C@@H](N)Cc1c[nH]c2ccccc12)C(=O)OCc1ccccc1 (H-Trp-Trp-Gln-OBn) | 10.2 | Non-toxic | 0.27 | 8.86 | 72 | 1.81 | 8.74 | Non-toxic | Non-toxic | 9.89 | 10.7 | > 500 | Non-toxic | 12 | Non-toxic | 7.96 | Non-toxic | 0.16 | Non-toxic
4 | N[C@@H](Cc1c[nH]c2ccccc12)C(=O)N[C@@H](Cc1c[nH]c2ccccc12)C(=O)N[C@@H](CCC(=O)O)C(=O)OCc1ccccc1 (H-Trp-Trp-Glu-OBn) | 21 | Non-toxic | 0.27 | 11 | 55.3 | 1.86 | 13.4 | Non-toxic | Non-toxic | 9.94 | 13.7 | > 500 | Non-toxic | 20.8 | Non-toxic | 7.92 | Non-toxic | 0.17 | Non-toxic
5 | N[C@@H](Cc1c[nH]c2ccccc12)C(=O)N[C@@H](Cc1c[nH]c2ccccc12)C(=O)NCC(=O)OCc1ccccc1 (H-Trp-Trp-Gly-OBn) | 17.8 | Non-toxic | 0.27 | 16.2 | 56.6 | 1.8 | 19.5 | Non-toxic | Non-toxic | 9.77 | 22.4 | > 500 | Non-toxic | 24.3 | Non-toxic | 8.11 | Non-toxic | 0.16 | Non-toxic
6 | N[C@@H](Cc1c[nH]c2ccccc12)C(=O)N[C@@H](Cc1c[nH]c2ccccc12)C(=O)N[C@@H](Cc1cnc[nH]1)C(=O)OCc1ccccc1 (H-Trp-Trp-His-OBn) | 27.3 | Non-toxic | 0.28 | 25.3 | 30.7 | 1.78 | 26.5 | Non-toxic | Non-toxic | 10.04 | 27 | > 500 | Non-toxic | 31.7 | Non-toxic | 8.34 | Non-toxic | 0.16 | Non-toxic
7 | CC[C@H](C)[C@H](NC(=O)[C@H](Cc1c[nH]c2ccccc12)NC(=O)[C@@H](N)Cc1c[nH]c2ccccc12)C(=O)OCc1ccccc1 (H-Trp-Trp-Ile-OBn) | 22.2 | Non-toxic | 0.28 | 19.4 | 51.5 | 1.85 | 19.2 | Non-toxic | Non-toxic | 9.8 | 21.7 | > 500 | Non-toxic | 25.9 | Non-toxic | 8.12 | Non-toxic | 0.17 | Non-toxic
8 | CC(C)C[C@H](NC(=O)[C@H](Cc1c[nH]c2ccccc12)NC(=O)[C@@H](N)Cc1c[nH]c2ccccc12)C(=O)OCc1ccccc1 (H-Trp-Trp-Leu-OBn) | 123 | – | 0.26 | 116 | 3.29 | 1.7 | 118 | – | – | 8.4 | 121 | – | – | 124 | – | 7.45 | – | 0.16 | –
9 | CSCC[C@H](NC(=O)[C@H](Cc1c[nH]c2ccccc12)NC(=O)[C@@H](N)Cc1c[nH]c2ccccc12)C(=O)OCc1ccccc1 (H-Trp-Trp-Met-OBn) | 52.7 | Non-toxic | 0.28 | 41.6 | 16.9 | 1.74 | 49.1 | Non-toxic | Non-toxic | 8.93 | 49.1 | > 500 | Non-toxic | 65.4 | Non-toxic | 7.69 | Non-toxic | 0.16 | Non-toxic
10 | N[C@@H](Cc1c[nH]c2ccccc12)C(=O)N[C@@H](Cc1c[nH]c2ccccc12)C(=O)N[C@@H](Cc1c[nH]c2ccccc12)C(=O)OCc1ccccc1 (H-Trp-Trp-Trp-OBn) | 154 | – | 0.29 | 125 | 19.1 | 1.78 | 115 | – | – | 8.71 | 98.1 | – | – | 157 | – | 7.75 | – | 0.16 | –
